Screening data as filed in PubChem BioAssay.
KCNQ1 inh = inhibitors of human KCNQ1 channel, primary screen, cell-based, thallium flux, high-throughput. Potassium voltage-gated channel subfamily KQT member 1 (Homo sapiens), P51787. CHO-K1 KCNQ1, FluxOR thallium flux fluorescence; hits give high values. B-score at 10 µM. actives 1.3% (n = 310,000);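 active means compounds whose thallium flux B-score, printed positive for inhibition, exceeds three library SD while starting fluorescence stays within three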;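 further: channel opened by potassium depolarization with thallium stimulus after 20 min compound exposure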
Target sequence (P51787 whole entry, looked up): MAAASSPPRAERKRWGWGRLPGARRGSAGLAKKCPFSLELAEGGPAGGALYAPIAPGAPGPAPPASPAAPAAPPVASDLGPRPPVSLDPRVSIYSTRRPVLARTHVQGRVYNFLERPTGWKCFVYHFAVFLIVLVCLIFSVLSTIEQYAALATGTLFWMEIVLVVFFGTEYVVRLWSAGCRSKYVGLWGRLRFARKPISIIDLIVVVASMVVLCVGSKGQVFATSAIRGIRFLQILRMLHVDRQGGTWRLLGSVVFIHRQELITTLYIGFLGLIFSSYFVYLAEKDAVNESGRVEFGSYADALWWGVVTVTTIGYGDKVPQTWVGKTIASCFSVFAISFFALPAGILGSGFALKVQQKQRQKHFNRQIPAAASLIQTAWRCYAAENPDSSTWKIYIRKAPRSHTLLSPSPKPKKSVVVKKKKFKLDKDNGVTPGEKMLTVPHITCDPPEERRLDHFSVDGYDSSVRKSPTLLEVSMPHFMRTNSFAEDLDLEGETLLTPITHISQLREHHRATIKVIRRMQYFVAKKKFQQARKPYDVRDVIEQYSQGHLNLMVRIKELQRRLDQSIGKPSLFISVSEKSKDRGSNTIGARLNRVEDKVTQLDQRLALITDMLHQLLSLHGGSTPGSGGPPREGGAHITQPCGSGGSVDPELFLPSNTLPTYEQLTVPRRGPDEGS
KCNK9 block = KCNK9 potassium channel inhibitors, primary screen, HEK293 cells, thallium flux; FluxOR thallium flux fluorescence; hits give low values; actives 1.2% (n = 310,000); B-score at 10 µM;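 active means ratio B-score over 3 SD below the library mean, with starting fluorescence within 5 SD of its mean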;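 further: negative B-score means less thallium flux so channel inhibition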
hERG protect = hERG rescue from dofetilide block, primary screen, cell-based, CHO-hERG, FluxOR thallium flux, dofetilide IC70. activation (rescue from dofetilide block), less the hit threshold, % at 10 µM. Voltage-gated inwardly rectifying potassium channel KCNH2 (Homo sapiens), Q12809. actives 0.51% (n = 310,000). dofetilide IC70 present;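 active means activation above the mean of controls blocked by dofetilide plus 5 SD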;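 further: thallium influx through hERG after potassium depolarization seen as dye fluorescence rise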
KCNK3 block = human KCNK3 channel inhibitors, primary screen, CHO cells, FluxOR thallium flux, B-score | actives 0.84% (n = 340,000) | FluxOR fluorescence; hits give low values | B-score at 10 µM;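 active means B-score under library mean minus 4 SD, starting fluorescence ratio at most library mean plus 5 SD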;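 further: more negative B-score means stronger inhibition of thallium flux through KCNK3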
KCNQ1 pot = potentiators or activators of KCNQ1 channel, primary screen, cell-based, thallium flux, high-throughput; CHO-K1 KCNQ1, thallium flux FluxOR fluorescence; hits give high values; B-score at 10 µM; actives 0.35% (n = 310,000); Potassium voltage-gated channel subfamily KQT member 1 (Homo sapiens), P51787; AID 2648, 2010;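 active means fluorescence ratio B-score, a plate-corrected score, at least three library SD, with initial intensity B-score within 5 SD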
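assay system = CHO-K1 cells stably expressing KCNQ1 | medium = assay buffer, equal DMSO in all wells | timing = 37 °C overnight plating, 90-min dark dye load, 20-min compound pretreatment | measured by = kinetic FluxOR thallium fluorescence, 10-s 1-Hz baseline, 110-s post-stimulus read | measure = fluorescence change relative to baseline, converted to B score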
Kir21 inh = inhibitors of mouse Kir2.1 inward-rectifier potassium channel. HEK293-Kir2.1, FluxOR thallium flux fluorescence; hits give low values. actives 0.85% (n = 310,000). B-score at 10 µM. AID 1672, 2009;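 active means fluorescence ratio B-score at or below minus 3 SD of library scores, with starting-brightness B-score within 2 SD, cut at about -4.2 in these data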;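 further: channel flux triggered by added potassium and thallium sulfate stimulus; B-score of peak minus minimum fluorescence over baseline after thallium stimulus; more negative B-score means stronger Kir2.1 block with less thallium influx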
KCNQ1 inh valid = KCNQ1 potassium channel inhibitors, confirmation, cell-based, Tl flux, duplicate; shares compounds with KCNQ1 inh; actives 93% (n = 1,600); inhibition, % at 10 µM; KCNQ1 cell line, FluxOR thallium flux fluorescence;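 active means primary screen active, with duplicate mean exceeding buffer control mean plus 3 SD of buffer wells, cut at about 28% in these data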;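 further: 0% = buffer control ratio and 100% = XE991 inhibitor control ratio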
CHO KCNQ1 ctr = thallium flux effects in parental CHO cells, counter-screen for KCNQ1 inhibitor project, cell-based, Tl flux | actives 21% (n = 1,600) | parental CHO-K1, FluxOR thallium flux fluorescence ratio; hits give low values; zero means no signal rise above baseline | fluorescence ratio (Tl flux) at 10 µM | shares compounds with KCNQ1 inh;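 active means mean of duplicate thallium-flux fluorescence ratios in parental host cells more than 5 SD below the buffer control mean, cut at about 0.38 in these data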;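 further: ratio is peak minus minimum fluorescence divided by baseline fluorescence; actives read low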
KCNQ1 APC inh = KCNQ1 channel inhibitors, confirmation, orthogonal assay, cell-based, automated electrophysiology; calls only at 10 µM; shares compounds with KCNQ1 inh; actives 20% (n = 490); KCNQ1-CHO cells, automated patch clamp current;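 active means KCNQ1 current drop exceeding 3 SD of negative control wells, seen in both duplicate runs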;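 further: steady state current during a 2 s step from -80 to +40 mV; negative values mean current inhibition and positive values mean potentiation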
KCNQ2 inh = KCNQ2 channel inhibition, selectivity assay for KCNQ1 inhibitor project, cell-based. shares compounds with KCNQ1 inh. KCNQ2 cells, FluxOR thallium flux fluorescence. inhibition, % at 10 µM. actives 71% (n = 1,600);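 active means mean percent inhibition of the KCNQ2 thallium signal more than 5 SD above the buffer-only control wells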;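 further: KCNQ2 expressed in CHO cells; 0% = buffer control wells and 100% = XE-991 inhibitor control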
KCNQ1 KCNE1 spec = KCNQ1/KCNE1 channel inhibition, selectivity assay for KCNQ1 inhibitor project, CHO-K1 cells, thallium flux, FluxOR; actives 77% (n = 1,600); FluxOR thallium flux fluorescence; shares compounds with KCNQ1 inh; inhibition, % at 10 µM;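 active means mean percent inhibition of duplicate wells above the buffer-only control mean plus 3 SD of those controls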;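 further: 0% = buffer only wells and 100% = XE-991 inhibitor control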
KCNK3 confirm = retest of human KCNK3 channel inhibitors, confirmation, CHO cells, FluxOR thallium flux, triplicate; ratio percent of control, % at 10 µM; FluxOR fluorescence; 0% buffer, 100% carvedilol maximal block; actives 99% (n = 2,400); shares compounds with KCNK3 block;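 active means ratio percent of control, averaged over triplicates, above buffer control mean plus 5 SD, cut at about 64% in these data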;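 further: ratio is the fluorescence rise from min to max over baseline after thallium stimulus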
KCNK3 noninduced = thallium flux inhibition in non-induced cells, primary screen, counter-screen for KCNK3 inhibitor project, cell-based, non-induced KCNK3 line, FluxOR thallium, triplicate; actives 40% (n = 2,400); thallium flux ratio (lower = more inhibition) at 10 µM; non-induced KCNK3 parental cells; hits give low values; shares compounds with KCNK3 block;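 active means thallium flux ratio, averaged over three wells, more than 5 SD below the buffer control mean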;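 further: host cells are CHO cells without KCNK3 induction; ratio is peak minus trough fluorescence over baseline then normalized to buffer controls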
Numbers without * were called inactive; i = inactive; . = no result shown; + = active, no number. Sampled rows, rich in hits. Any-hit rate of the full collection: about 3.8%.

SMILES	KCNQ1 inh	KCNK9 block	hERG protect	KCNK3 block	KCNQ1 pot	Kir21 inh	KCNQ1 inh valid	CHO KCNQ1 ctr	KCNQ1 APC inh	KCNQ2 inh	KCNQ1 KCNE1 spec	KCNK3 confirm	KCNK3 noninduced
CN(CCc1cnn(C)c1)Cc1nc(Cc2ccccc2)no1	i	i	-10.5	i	i	-0.4	.	.	.	.	.	.	.
Cn1c(=O)c2c(ncn2CC(=O)Nc2cc(S(=O)(=O)N3CCCCC3)ccc2O)n(C)c1=O	.	.	.	i	.	.	.	.	.	.	.	.	.
Cc1c(C(=O)Nc2cccc(N(C)S(C)(=O)=O)c2)cccc1[N+](=O)[O-]	i	i	-7.8	i	i	0.21	.	.	.	.	.	.	.
CN(c1ccc(Cl)cc1)S(=O)(=O)c1nnc(NC(=O)C(C)(C)C)s1	i	i	-7.8	i	i	1.48	.	.	.	.	.	.	.
CC(C)CNC(=S)N1CCN(c2nc(-c3ccc(Cl)cc3)cs2)CC1	11*	i	-6.6	-9.76*	i	-0.06	159.0*	0.414	i	127.7%*	141.5%*	140.3*	0.123*
CN(CC(=O)NCc1ccc(F)cc1)CC(=O)Nc1ccc(Cl)c(C(F)(F)F)c1	8*	i	-16.6	-11*	i	0.28	104.0*	0.452	+	86.7%*	62.5%*	112.7*	i
c1csc(CNc2nc(-c3cccs3)nc3ccccc23)c1	6*	i	-14.2	-10.6*	i	-2.1	112.0*	0.381	i	123.0%*	168.5%*	108.0*	i
COc1ccc(N2CCN(c3ncnc4scc(-c5ccc(F)cc5)c34)CC2)cc1	8*	i	-11.0	-11*	i	0.28	95.0*	0.361*	.	73.7%*	103.5%*	110.0*	i
CCOc1ccc(CCNC(=O)c2ccc3c(=O)[nH]c4c(C(=O)NC(C)C)sc(=S)n4c3c2)cc1	15*	i	-27.1	-8.97*	i	0.86	156.5*	0.329*	.	97.0%*	+	108.3*	i
COc1ccc(S(=O)(=O)N2CCOC23CCN(S(=O)(=O)c2ccccc2)CC3)cc1	i	i	-11.6	i	i	2.14	.	.	.	.	.	.	.
CC(C)(C)c1ccc(-c2nnc(SCC(=O)NC3CCS(=O)(=O)C3)n2N)cc1 (centres undefined)	i	i	-10.2	i	i	0.16	.	.	.	.	.	.	.
CC1(C)Cc2c(sc3c2c(N)nc(=S)n3Cc2ccccc2)CO1	i	i	-7.7	.	i	-0.62	.	.	.	.	.	.	.
O=C(OCCCc1cc2ccccc2c(=O)o1)c1ccc2c(c1)OCO2	.	.	.	i	.	.	.	.	.	.	.	.	.
CN(C(=O)COC(=O)/C=C/c1ccc(C(F)(F)F)cc1)C1CCS(=O)(=O)C1 (centres undefined)	i	i	-2.1	i	i	0.69	.	.	.	.	.	.	.
Cc1cccc(C(=O)Nc2cc(S(=O)(=O)N3CCOCC3)ccc2N2CCCCC2)c1	.	.	.	i	.	.	.	.	.	.	.	.	.
O=C(OCc1ccccn1)c1ccc(COc2ccc3ccccc3c2)o1	8*	-7.01*	-31.0	-10.4*	i	0.05	148.5*	0.347*	.	121.0%*	+	122.3*	0.146*
CC(C)NC(=O)c1sc(=S)n2c1[nH]c(=O)c1ccc(C(=O)NCCc3ccc(Cl)cc3)cc12	16*	i	-9.9	-18.3*	i	3.7	102.5*	0.347*	.	80.7%*	174.0%*	93.3*	i
CCOc1ccccc1NC(=O)C(OC(=O)c1cc(C)oc1C)c1ccccc1 (centres undefined)	6*	-7.86*	-11.1	i	i	-1.32	82.0*	0.334*	.	105.3%*	86.0%*	105.7*	i
CN(CC(=O)Nc1cccc(S(=O)(=O)N2CCOCC2)c1)CC(=O)Nc1ccc(Cl)c(C(F)(F)F)c1	8*	i	-27.2	-11.5*	i	-0.39	118.5*	0.432	i	93.3%*	54.0%*	119.7*	0.136*
COc1ccc2oc(=O)cc(-c3cc4cccc(OC)c4o3)c2c1	i	i	-5.0	i	i	-0.43	.	.	.	.	.	.	.
Cc1ccc(NC(=S)Nc2cccnc2)c(S(=O)(=O)N2CCCCC2)c1	13*	i	-23.3	-11.9*	i	-0.57	97.0*	0.507	i	i	68.5%*	110.3*	i
CC(=O)c1c(C)[nH]c(C(=O)Nc2ccc(C)c(S(=O)(=O)Nc3ccc(C)cc3C)c2)c1C	12*	-7.76*	-15.4	-12.7*	i	-0.33	142.0*	0.443	i	141.7%*	+	137.3*	i
